The results in this text go back to ChEMBL document CHEMBL3751698, “5,7-Disubstituted-[1,2,4]triazolo[1,5-a][1,3,5]triazines as pharmacological tools to explore the antagonist selectivity profiles toward adenosine receptors” (Eur J Med Chem, 2016).

Broadly, the Ki is a measure of affinity in units of concentration, obtained from inhibition or displacement. Usually IC50 stands for the concentration at which inhibition is half-maximal.

One assay concerns the target T1, Adenosine receptor A1 (Homo sapiens, UniProt P30542).
T1 sequence (P30542 whole entry): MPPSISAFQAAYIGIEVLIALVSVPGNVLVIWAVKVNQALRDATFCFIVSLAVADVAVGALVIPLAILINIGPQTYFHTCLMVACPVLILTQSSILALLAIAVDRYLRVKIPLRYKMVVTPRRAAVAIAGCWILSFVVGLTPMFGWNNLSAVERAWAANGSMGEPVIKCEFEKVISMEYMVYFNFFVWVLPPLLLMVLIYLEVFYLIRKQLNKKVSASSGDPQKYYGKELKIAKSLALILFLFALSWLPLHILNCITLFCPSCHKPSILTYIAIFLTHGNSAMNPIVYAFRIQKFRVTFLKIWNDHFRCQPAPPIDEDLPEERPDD
Nature of the assay: Displacement of [3H]CCPA from human A1 adenosine receptor expressed in CHO cell membranes. Particulars: read-out: Ki. The essentials: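 Membranes from stably transfected CHO cells (1,000 x g spin to clear nuclei and debris, then 100,000 x g pellet), resuspended in binding buffer and frozen. Competition against 1 nM [3H]CCPA; nonspecific binding defined with 1 mM theophylline. Ki calculated from competition curves.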
Background: Loss of bound radioactivity is the signal in a displacement assay; it reports binding, not function.

The species named for assay [1] is Homo sapiens. As to the kind of experiment: Selectivity index, ratio of Ki for human A1 adenosine receptor to Ki for human A2A adenosine receptor.
The next assay deals with T2, Adenosine receptor A2b (Homo sapiens, UniProt P29275).
T2 sequence (P29275 whole entry): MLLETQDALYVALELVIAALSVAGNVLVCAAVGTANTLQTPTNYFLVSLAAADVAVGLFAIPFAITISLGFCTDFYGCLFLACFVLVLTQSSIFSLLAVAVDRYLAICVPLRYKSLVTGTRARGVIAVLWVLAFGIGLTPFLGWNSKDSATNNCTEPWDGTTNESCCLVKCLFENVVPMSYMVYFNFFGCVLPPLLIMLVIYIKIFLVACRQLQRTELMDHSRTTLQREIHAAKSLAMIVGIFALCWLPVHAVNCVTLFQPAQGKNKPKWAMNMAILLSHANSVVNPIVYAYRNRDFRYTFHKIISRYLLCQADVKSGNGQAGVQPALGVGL
Nature of the assay: Antagonist activity at human A2B adenosine receptor expressed in CHO cell membranes assessed as inhibition of NECA stimulated adenylyl cyclase activity. In kind it is functional, cell-based. In a few lines: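 CHO cells stably expressing hA2B; crude membranes from a single high-speed spin, resuspended in 50 mM Tris/HCl pH 7.4 and used fresh. Incubated 20 min with about 150,000 cpm [α-32P]ATP in a mixture without EDTA and NaCl. IC50 for inhibition of NECA-stimulated cyclase obtained by Hill equation fit.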

The species named for assay [2] is Homo sapiens. Nature of the assay: Selectivity index, ratio of Ki for human A3 adenosine receptor to Ki for human A2A adenosine receptor.
A further assay addresses Adenosine receptor A2a (Homo sapiens, UniProt P29274). Nature of the assay: Displacement of [3H]NECA from human A2A adenosine receptor expressed in CHO cell membranes. The essentials:
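Crude membranes from stably transfected CHO cells, prepared by a two-step spin (1,000 x g, then 100,000 x g). Competition with 10 nM [3H]NECA, with nonspecific binding measured in presence of 100 µM R-PIA. Ki derived from competition experiments.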

A further assay addresses T3, Adenosine receptor A3 (Homo sapiens, UniProt P0DMS8).
T3 sequence (P0DMS8 whole entry): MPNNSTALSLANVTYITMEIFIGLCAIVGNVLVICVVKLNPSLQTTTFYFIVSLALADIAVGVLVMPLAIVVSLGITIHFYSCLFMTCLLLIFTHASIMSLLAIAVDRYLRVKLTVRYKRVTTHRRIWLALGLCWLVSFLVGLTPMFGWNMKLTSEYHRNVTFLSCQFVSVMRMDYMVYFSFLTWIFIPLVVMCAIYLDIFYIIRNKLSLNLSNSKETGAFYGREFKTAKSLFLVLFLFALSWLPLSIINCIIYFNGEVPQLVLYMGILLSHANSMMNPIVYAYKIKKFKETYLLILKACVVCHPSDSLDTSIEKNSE
As to the kind of experiment: Displacement of [3H]HEMADO from human A3 adenosine receptor expressed in CHO cell membranes. In a few lines:
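Two-step centrifugation (1,000 x g, then 100,000 x g) of stably transfected CHO cells gave the membranes. Displacement of 1 nM [3H]HEMADO; nonspecific binding taken with 100 µM R-PIA. Ki computed from competition data.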

Sequence of Adenosine receptor A2a (P29274 whole entry): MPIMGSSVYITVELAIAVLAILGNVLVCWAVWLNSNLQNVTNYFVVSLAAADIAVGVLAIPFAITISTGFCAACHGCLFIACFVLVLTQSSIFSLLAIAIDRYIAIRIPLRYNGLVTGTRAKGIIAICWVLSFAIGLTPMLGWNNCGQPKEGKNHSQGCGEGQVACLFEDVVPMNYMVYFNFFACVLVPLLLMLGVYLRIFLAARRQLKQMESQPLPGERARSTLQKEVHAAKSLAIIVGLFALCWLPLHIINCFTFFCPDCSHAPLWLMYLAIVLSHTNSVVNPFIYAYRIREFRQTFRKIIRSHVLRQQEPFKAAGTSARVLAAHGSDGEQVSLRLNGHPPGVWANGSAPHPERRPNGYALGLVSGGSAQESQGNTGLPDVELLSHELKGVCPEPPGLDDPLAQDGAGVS

In the case of `CC(C)Nc1nc(N)n2nc(-c3ccco3)nc2n1`, the Ki on Adenosine receptor A1 turned out to be 4310 nM; at Adenosine receptor A2a it was 64.8 nM; at Adenosine receptor A3, 568 nM. The Ratio Ki in the assay filed under Homo sapiens [1] came out at 66.5; in the assay listed under Homo sapiens [2], 8.76. Besides, the 50% inhibitory concentration (IC50) on Adenosine receptor A2b was > 30000 nM.

As for `c1coc(-c2nc3nc(NC4CCCCC4)nc(NC4CCCCC4)n3n2)c1`, the Ki on Adenosine receptor A1 is 306 nM; on Adenosine receptor A2a it was 177 nM; on Adenosine receptor A3, 129 nM. Also, the Ratio Ki in the assay listed under Homo sapiens [1] was determined as 1.73; in the assay filed under Homo sapiens [2], 0.73. Also, the IC50 at Adenosine receptor A2b is > 30000 nM.

`c1ccc(CNc2nc(Oc3ccccc3)nc3nc(-c4ccco4)nn23)cc1`: the Ki was > 100000 nM at Adenosine receptor A1, 560 nM on Adenosine receptor A2a and 375 nM at Adenosine receptor A3. Further, the Ratio Ki in the assay listed under Homo sapiens [1] is > 178; in the assay filed under Homo sapiens [2], 0.67. The IC50 at Adenosine receptor A2b was > 30000 nM.

Regarding `CC(C)Nc1nc(NCc2ccccc2)n2nc(-c3ccco3)nc2n1`, the Ki is > 100000 nM on Adenosine receptor A1, 394 nM at Adenosine receptor A2a and 114 nM on Adenosine receptor A3. The Ratio Ki was > 253 in the assay listed under Homo sapiens [1] and 0.29 in the assay filed under Homo sapiens [2]. For the same molecule, the 50% inhibitory concentration (IC50) at Adenosine receptor A2b was > 30000 nM.

Consider `Fc1ccc(CNc2nc(NCc3ccc(F)cc3)n3nc(-c4ccco4)nc3n2)cc1`, for which the Ki was > 100000 nM at Adenosine receptor A1, 43.6 nM on Adenosine receptor A2a and 123 nM on Adenosine receptor A3. Besides, the results for the Ratio Ki in the assay listed under Homo sapiens [1] and in the assay listed under Homo sapiens [2] were > 2290 and 2.82, respectively. In addition, the IC50 on Adenosine receptor A2b was > 30000 nM.
